Among the data in the RNAGym collection of RNA variant scans (doi:10.1126/science.aae0568) are yeast fitness values, retold here.

The chains are these.
B1: tRNA (parent)
chain: GUUCCGUUGGCGUAAUGGUAACGCGUCUCCCUCCUAAGGAGAAGACUGCGGGUUCGAGUCCCGUACGGAACG

Fewer inactive variants are shown than the library holds.

The variants in the data set derive from B1. The data set is described as follows: yeast fitness relative to wild type (ratio to wild type); higher = fitter; tRNA-Arg(CCU), competitive growth, 37 C, YPD. An outline of the steps: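 Genotype frequency changes were the basis for Darwinian fitness relative to wild type. The frequencies came from 100-nucleotide paired-end sequencing of gene amplicons from the start population and each end population of pooled yeast strains with tRNA-Arg(CCU) gene variants at the native locus. Competition ran in YPD at 37°C for 24 hours in six replicates, genotypes needed ≥ 100 starting reads, and estimates < 0.5 were set to 0.5.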
For G18C U32C A57U, the yeast fitness is at most 0.5.
U19A A37G: the yeast fitness turned out to be 0.657.
G18C U19C C29A C30G: the yeast fitness was at most 0.5.
The value for G18C G23C U53A A69C was at most 0.5.
As for U19A A43U A70U, the yeast fitness came out at 0.825.
For the variant G18C C27A C55U G63C, the yeast fitness is at most 0.5.
The value for G18C U28G C61U A65C was at most 0.5; that for G18C A37C C49G was 0.663.
With G18C C24U A40U G56A A65G C66U, the yeast fitness was at most 0.5.
With G18U C24U A69U, the yeast fitness was at most 0.5.
Under G18C C29U A69C stands at most 0.5; under G18C C46U, 0.626.
The value for G18C C46A was 0.726.
With G18C G52A C62G, the yeast fitness stood at 0.55.
Consider U19A A37U G41C G67A, for which the yeast fitness was at most 0.5.
With G18C A36U, the yeast fitness is 0.551.
In the case of G18C A36G, the yeast fitness was 0.769.
In the case of G18C U26C G50C, the yeast fitness is at most 0.5.
With G18C A36G A37C, the yeast fitness was at most 0.5.
Turning to U19A A37U C55G U64A, the yeast fitness is at most 0.5.
The value for G18A U26G C55U C60G was 0.512; that for G18C C29U C46U A57G was 0.636.
Consider G18C U64A, for which the yeast fitness was found to be 0.593.
Under G18U A20U stands 0.722; under G18U U32C A57G, 0.568; under U19A C24A U32C A36U C66G, at most 0.5.
On to U19A C34G A40G, for which the yeast fitness was at most 0.5.
For the variant G18C C22G C55A A70U, the yeast fitness is at most 0.5.
As to U19A A69U, the yeast fitness worked out at 1.04.
As for U19A A69C, the yeast fitness turned out to be 1.08.
Under G18U C33U C34U C66A A70C stands at most 0.5; under G18C C49U A69U, at most 0.5; under G18C G51A, 0.518.
The value for G18C C29U A37G was at most 0.5; that for G18C G25A G38C G41A was at most 0.5; that for G18C C27U G38A G39C was 0.521.
On to U19A A40G C55G A70G, for which the yeast fitness was at most 0.5.
Turning to G18C A21U C30G A69C, the yeast fitness worked out at 0.555.
For G18C G41C G44C C55A, the yeast fitness is at most 0.5.
The value for G18C A21C A69U was at most 0.5.
Under G18C C34G A45C stands at most 0.5.
As to U19A C29U, the yeast fitness stood at 0.76.
Under U19A C29G stands 0.685; under U19A C29A, 0.712; under G18A U32A U53C, at most 0.5.
Regarding G18C C66A A69U, the yeast fitness is at most 0.5.
As for U19A A36G G50U U59A, the yeast fitness is at most 0.5.
As to G18C C30G U32C U53A, the yeast fitness was at most 0.5.
For the variant G18C A36U A57U, the yeast fitness was at most 0.5.
With G18C U32G A57C C62U, the yeast fitness is at most 0.5.
As to U19A A20G C49U U59C C62G, the yeast fitness was at most 0.5.
On to G18C U53A, for which the yeast fitness is at most 0.5.
On to U19A C22U, for which the yeast fitness worked out at 0.709.
As for U19A C33U, the yeast fitness turned out to be 0.777.
In the case of U19A C24U G25C C49U, the yeast fitness is at most 0.5.
Under G18C C29U G50C stands at most 0.5; under G18C A20U C34U A40C C49U U64C C66U, 0.549.
G18A U32A: the yeast fitness came out at 0.513.
G18C A21G: the yeast fitness turned out to be 0.643.
Turning to G18C G50A U59C, the yeast fitness was at most 0.5.
The value for G18C U28C C30U A43G C55U was at most 0.5; that for G18C C22A A65G was at most 0.5.
Consider U19A A20C C31G, for which the yeast fitness was at most 0.5.
Regarding U19A C29G A69C, the yeast fitness was 0.547.
On to U19A C27U A45C G63A, for which the yeast fitness was 0.729.
G18C U28G: the yeast fitness worked out at 0.727.
Under G18C C31A A37G G58C stands at most 0.5.
As to G18C C22U C31A C61G, the yeast fitness is at most 0.5.
Turning to U19A A70G, the yeast fitness amounted to 0.913.
As to G18C C24G A36C G38C U47C G58C, the yeast fitness was at most 0.5.
For G18C C31G A36C A45G A65G, the yeast fitness was 0.595.
Consider U19A C29A G67A, for which the yeast fitness is at most 0.5.
As for G18C G51A A57G C66A, the yeast fitness is at most 0.5.
As for G18C A40U A70G, the yeast fitness stood at 0.632.
Take G18C C30U C33U C49U: the yeast fitness came out at 0.608.
In the case of U19A A65C, the yeast fitness turned out to be 1.01.
The value for U19A A65G was 1.05; that for U19A C27U U59A A65C G67U was 0.575.
Consider U19A A36C A40G A57C, for which the yeast fitness was at most 0.5.
Take G18C C24G C34U C49A: the yeast fitness was at most 0.5.
Turning to G18A U32C A65G, the yeast fitness came out at 0.535.
Turning to U19A C22U G63C, the yeast fitness is at most 0.5.
Under G18C G44A G68A stands at most 0.5; under G18A U19A G56A C60U C61G, at most 0.5; under U19A C31G A36U A65U, at most 0.5.
Regarding G18C C24U A40U C55U U59A, the yeast fitness turned out to be 0.501.
Take G18C A21G U47A G67C: the yeast fitness was 0.53.
Regarding G18C C60U A70U, the yeast fitness is at most 0.5.
As to G18C C24U, the yeast fitness was 0.641.
In the case of G18C C24A, the yeast fitness was at most 0.5.
For the variant G18A U28C U47A, the yeast fitness was at most 0.5.
For the variant G18C A57C, the yeast fitness was found to be 0.627.
In the case of G18U U26A, the yeast fitness turned out to be 0.623.
The value for G18C A37G G51A C61U C66A was at most 0.5.
For the variant U19A C27G C31U C62U, the yeast fitness is at most 0.5.
As for U19A A21G A43C G51C G68C, the yeast fitness was at most 0.5.
Regarding G18C C33G C49G, the yeast fitness was at most 0.5.
For the variant G18C A20G C29A C49U, the yeast fitness was at most 0.5.
As for U19A A43G A57C A65U, the yeast fitness is at most 0.5.
Turning to U19A, the yeast fitness is 1.
The value for G18C U35G G41C C66G was at most 0.5; that for G18C G23A G25C A37G A43C C55G C62A G68A was at most 0.5.
Regarding U19A A37G A65G, the yeast fitness is 0.707.
Under G18C C27A U28A A42U stands at most 0.5; under G18A U26G A40G U59G C62A, at most 0.5; under G18C G23A G25C A37G A43C C55G, at most 0.5.
On to U19A C24G C27U C30A G52C, for which the yeast fitness is 0.571.
As to U19A C34G A37U C49G, the yeast fitness was at most 0.5.
Regarding G18C U53G C60A, the yeast fitness is at most 0.5.
The value for G18C C33G A40G C61U was at most 0.5.
In the case of G18C A45C A65U, the yeast fitness was at most 0.5.
G18C C30U U64A: the yeast fitness was at most 0.5.
For G18C G44C, the yeast fitness worked out at 0.637.
With G18C G44U, the yeast fitness turned out to be 0.554.
G18C G51A C66A: the yeast fitness came to 0.537.
With G18U U26A A69U, the yeast fitness was at most 0.5.
As for U19A A43G, the yeast fitness came to 0.867.
The value for G18C C49G A65U was 0.66.
The value for G18C C22G A69C was at most 0.5; that for G18C C27U C55G was 0.67.
In the case of G18C G44A G67U, the yeast fitness was at most 0.5.
Take G18C C29U G39A C49U G56C: the yeast fitness was at most 0.5.
Turning to G18A U53A C66U, the yeast fitness was at most 0.5.
Under U19A C30G A40C G67C stands at most 0.5.
The value for G18C C22U C29A A42G was 0.541; that for G18C A70G was 0.588.
On to G18C A70U, for which the yeast fitness is 0.737.
In the case of U19A C24G C27U C30A G52C G56A, the yeast fitness was at most 0.5.
For U19A A36G C46A, the yeast fitness was 0.69.
Consider G18A U35A A40G C61U, for which the yeast fitness is at most 0.5.
Under G18C U19G A20G C33A U35C stands at most 0.5; under G18C C24G C49G C61U, at most 0.5.
As for G18C C62A G68C, the yeast fitness is at most 0.5.
Under G18C U35A A65C stands at most 0.5.
Under U19A C27G A40G stands at most 0.5; under G18C A21G C27A C30U G38A, 0.547.
Under U19A C27U A42U A45G U64A stands at most 0.5; under U19A A42G G68U, at most 0.5.
G18C U26A A45G C62G: the yeast fitness was 0.556.
The value for G18C A65U was 0.691.
Under G18U U26A G56A G67A stands 0.578; under G18C C29G C31G A57C, 0.549.
For the variant G18C G23A G25C A37G A43C C55G G68A, the yeast fitness was determined as 0.551.
As to G18C G39C, the yeast fitness amounted to 0.683.
For G18C G23C G39A C55A, the yeast fitness is 0.696.
The value for G18C A40G A42G G58C was at most 0.5.
For G18A U26G G50C G63C, the yeast fitness turned out to be 0.589.
As to U19A A43U C62U, the yeast fitness came to 0.771.
As for U19A A43U A69U, the yeast fitness came out at 0.85.
G18C G52C: the yeast fitness was found to be 0.819.
Under U19A C27A G52C stands at most 0.5.
Consider U19A C22G C34U A42G A43G A70U, for which the yeast fitness is at most 0.5.
G18C A20G C29A G67A: the yeast fitness is at most 0.5.
As to G18C C30U C31U G48A, the yeast fitness is at most 0.5.
Consider U19A A21C C31G G41A A43C, for which the yeast fitness was at most 0.5.
Under G18C C33G A40G G58A U64A stands 0.59.
U19A C30A A43G C49U C55A: the yeast fitness is 0.64.
U19A C29G C33U U47A G51A C61U: the yeast fitness was at most 0.5.
The value for G18C G23A G25C U26C A37G A43C C55G G68A was at most 0.5; that for U19A A37U G41C was at most 0.5; that for U19A C29G A42C C46A C49G was at most 0.5.
The value for G18C G38U G51A was at most 0.5; that for U19A A65C C66G A70G was at most 0.5; that for U19A A37U G68U was at most 0.5.
Turning to G18C A21U C27U, the yeast fitness was at most 0.5.
For G18C A20U C31U G48A C55U G68U, the yeast fitness is 0.586.
In the case of U19A C30A A65G, the yeast fitness turned out to be 0.673.
